Test results as given in ChEMBL document CHEMBL1123643, “Modulation of the antitumor activity by methyl substitutions in the series of 7H-pyridocarbazole monomers and dimers” (1987).

Legend:
L1210 [1] = test: In vitro cellular toxicity against L1210 (mouse leukemia) cells.; assay type: functional; conditions: read-out: ED50 (the source's name)
Summary of the method: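 Exponentially growing L1210 cells (1 × 10^5/mL) exposed 24 h at 37 °C in RPMI 1640 with 10% fetal calf serum at a range of concentrations. Total cells counted by flow cytometer. Duplicate treated cultures were expressed as % of triplicate untreated controls. ED50 came from linear regression of residual % versus log concentration.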

L1210 [2] = test: In vitro inhibition of L1210 (mouse leukemia) cell cloning efficiency.; assay type: functional
Summary of the method: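 After 24 h drug exposure, L1210 cells were diluted to 250 and 500 cells/mL and plated in Noble agar. Plates were held 14 days at 37 °C in 5% CO2, and colonies >0.2 mm were counted. Triplicates were run per concentration. CE37, the concentration reducing cloning efficiency to 0.37, came from dose–response curves.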

Calf thymus DNA = test: Binding affinity against calf-thymus DNA at pH 7.4; assay type: nucleic-acid assay; conditions: Bos taurus
Summary of the method: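 Fluorimetric competition at pH 7.4, 25 °C. Monomers: 10^-5 M compound with calf thymus DNA (4 µg/mL), titrated with ethidium bromide (ex 546/em 590 nm), Scatchard analysis. Dimers: ethidium dimer (6.4 × 10^-7 M) with DNA (1.6 × 10^-6 M bp) equilibrated 24 h with varied compound (ex 540/em 610 nm); constant fitted from displacement curves with site size n.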

Mus musculus [3] = test: In vivo change in mean survival time in L1210 (mouse leukemia) inoculated mice.; assay type: functional
Summary of the method: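 DBA2 mice given 10^5 L1210 cells ip; 24 h later single ip dose of drug, controls given same volume of solvent; 20–30 animals/group. Deaths recorded daily; survivors beyond 45 days counted cured. Value is treated mean survival time over control mean survival time ×100 (T/C %).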

L1210 [4] = test: In vivo antitumor activity in L1210 (mouse leukemia) inoculated mice (optimal dose).; assay type: functional
Summary of the method: (§1)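 DBA2 mice (20–30/group) received 10^5 L1210 cells ip. Compound was given ip 24 h later; controls received solvent vehicle. Deaths were recorded daily, and survivors beyond 45 days were counted as cured. T/C% = treated/control mean survival time × 100. MTD was the highest dose causing no deaths; OD was the optimal dose.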

L1210 [5] = test: (§2) In vivo maximum tolerate dose in L1210 (mouse leukemia) inoculated mice.; assay type: functional
Summary of the method: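 L1210-bearing DBA2 mice (10^5 cells ip), drug given ip 24 h after inoculation. Acute toxicity by usual procedure; MTD taken as highest dose administered without causing animal death, in mg/kg.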

Mus musculus [6] = test: In vivo change in mean survival time in L1210 (mouse leukemia) inoculated mice (Not significant).; assay type: functional, organism-based; summary of the method: as §1
L1210 [7] = test: as §2; assay type: functional; summary of the method: as §1; remark: listed apart in the source

SMILES	EC50 (L1210 [1])	CE37 (L1210 [2])	K (Calf thymus DNA)	T/C (Mus musculus [3])	OD (L1210 [4])	MTD (L1210 [5])	T/C (Mus musculus [6])	Optimal dose (L1210 [4])	Dose (L1210 [7])
CNc1cccc2c1ccc1[nH]c3ccc(OC)cc3c12.I	19200 nM	>2.5 µM	40000 M⁻¹	–	–	–	–	–	–
COc1ccc2[nH]c3c(C)cc4ccc(NCCN5CCCCC5)cc4c3c2c1.Cl	110 nM	0.1 µM	930000 M⁻¹	123%	5 mg/kg	23 mg/kg	–	–	–
COc1ccc2c(c1)c1c3ccc(NCCN4CCC(C5CCN(CCNc6ccc7c(ccc8c7c7cc(OC)ccc7n8C)c6)CC5)CC4)cc3ccc1n2C.Cl.Cl	–	3.93 µM	6e+06 M⁻¹	–	7.5 mg/kg	15 mg/kg	Not significant	–	–
COc1ccc2c(c1)c1c3cc(NCCN4CCC(C5CCN(CCNc6ccc7ccc8c(c7c6)c6cc(OC)ccc6n8C)CC5)CC4)ccc3ccc1n2C.Cl.Cl	360 nM	0.006 µM	2e+07 M⁻¹	178%	2.5 mg/kg	10 mg/kg	–	–	–
COc1ccc2[nH]c3ccc4cc(NCCN5CCC(C6CCN(CCNc7ccc8c(ccc9[nH]c%10ccc(OC)cc%10c98)c7)CC6)CC5)ccc4c3c2c1.Cl.Cl	–	–	3e+06 M⁻¹	130%	20 mg/kg	100 mg/kg	–	–	–
COc1ccc2[nH]c3cc(C)c4ccc(NCCN5CCCCC5)cc4c3c2c1	2240 nM	–	100000 M⁻¹	–	–	–	–	–	–
CNc1ccc2ccc3[nH]c4ccc(OC)cc4c3c2c1.I	950 nM	0.77 µM	290000 M⁻¹	–	25 mg/kg	50 mg/kg	Not significant	–	–
COc1ccc2[nH]c3c(C)cc4ccc(NCCN5CCC(C6CCN(CCNc7ccc8cc(C)c9[nH]c%10ccc(OC)cc%10c9c8c7)CC6)CC5)cc4c3c2c1.Cl.Cl	370 nM	0.01 µM	5e+08 M⁻¹	172%	–	11 mg/kg	–	–	–
COc1ccc2[nH]c3c(C)cc4cc(NCCN5CCC(C6CCN(CCNc7ccc8c(c7)cc(C)c7[nH]c9ccc(OC)cc9c78)CC6)CC5)ccc4c3c2c1.Cl.Cl	> 1000 nM	0.6 µM	1e+07 M⁻¹	–	–	–	–	–	–
CNc1ccc2ccc3c(c2c1)c1cc(OC)ccc1n3C.I	220 nM	0.74 µM	700000 M⁻¹	122%	17 mg/kg	25 mg/kg	–	–	–
CNc1ccc2c(ccc3[nH]c4ccc(OC)cc4c32)c1.I	> 2500 nM	–	200000 M⁻¹	–	25 mg/kg	50 mg/kg	Not significant	–	–
COc1ccc2c(c1)c1c3cc(NCCN4CCCCC4)ccc3cc(C)c1n2C.Cl	440 nM	–	610000 M⁻¹	–	10 mg/kg	10 mg/kg	Not significant	–	–
CNc1ccc2c(c1)cc(C)c1[nH]c3ccc(OC)cc3c12.I	300 nM	0.15 µM	300000 M⁻¹	–	–	–	–	–	–
COc1ccc2[nH]c3ccc4ccc(NCCN5CCC(C6CCN(CCNc7ccc8ccc9[nH]c%10ccc(OC)cc%10c9c8c7)CC6)CC5)cc4c3c2c1.CS(=O)(=O)O.CS(=O)(=O)O	190 nM	0.024 µM	1e+07 M⁻¹	182%	10 mg/kg	10 mg/kg	–	–	–
CNc1ccc2cc(C)c3c(c2c1)c1cc(OC)ccc1n3C.I	220 nM	0.6 µM	1e+06 M⁻¹	–	–	–	–	–	–
CNc1ccc2c(ccc3c2c2cc(OC)ccc2n3C)c1.I	2220 nM	–	310000 M⁻¹	115%	75 mg/kg	150 mg/kg	–	–	–
CNc1ccc2c(C)cc3[nH]c4ccc(OC)cc4c3c2c1.I	> 2500 nM	3.71 µM	60000 M⁻¹	–	–	–	–	–	–
CNc1cccc2c1cc(C)c1[nH]c3ccc(OC)cc3c12.I	> 2500 nM	>2.5 µM	61000 M⁻¹	–	–	–	–	–	–
COc1ccc2[nH]c3ccc4ccc(NCCN5CCCCC5)cc4c3c2c1.Cl	250 nM	0.14 µM	540000 M⁻¹	–	5 mg/kg	10 mg/kg	Not significant	–	–
CNc1ccc2cc(C)c3[nH]c4ccc(OC)cc4c3c2c1.I	60 nM	0.03 µM	180000 M⁻¹	125%	–	–	–	25 mg/kg	50 mg/kg
COc1ccc2[nH]c3cc(C)c4ccc(NCCN5CCC(C6CCN(CCNc7ccc8c(C)cc9[nH]c%10ccc(OC)cc%10c9c8c7)CC6)CC5)cc4c3c2c1.Cl.Cl	> 1000 nM	0.42 µM	5e+06 M⁻¹	120%	2 mg/kg	6 mg/kg	–	–	–
COc1ccc2c(c1)c1c3cc(NCCN4CCC(C5CCN(CCNc6ccc7cc(C)c8c(c7c6)c6cc(OC)ccc6n8C)CC5)CC4)ccc3cc(C)c1n2C.Cl.Cl	3270 nM	10.9 µM	1e+08 M⁻¹	–	–	–	–	–	–
COc1ccc2c(c1)c1c3cc(NCCN4CCCCC4)ccc3ccc1n2C.Cl	670 nM	3.36 µM	1.2e+06 M⁻¹	–	5 mg/kg	10 mg/kg	Not significant	–	–
